Consider 17 compounds from ChEMBL document CHEMBL3272222, “Heterocyclic and piperonylic acid esters of 1-methyl-4-piperidinol as analgesics” (J Med Chem, 1977).

The test system of data set [1] is Mus musculus. In words: Analgesic activity in sc dosed mouse by hot-plate assay. In kind it is functional. Summed up:
(§1)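 Mice dosed subcutaneously with compounds as water-soluble salts. ED50 in mg/kg, with 95% confidence limits from probit analysis. Overt toxicity was also noted at the doses given.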
Background: Hot-plate and tail-flick tests time the reaction to a heat stimulus.

Data set [2] concerns Mus musculus. In words: Toxicity in mouse at 60 mg/kg, sc. In kind it is organism-based. More on the design: dose 60 mg/kg, route subcutaneous. The conditions noted are these: in vivo. Summed up: (§2)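 Toxic signs were recorded in mice during analgesic testing after subcutaneous doses of the compounds, given as water-soluble salts.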
Data set [3] concerns Mus musculus. In words: Toxicity in mouse at 50 mg/kg, sc. In kind it is organism-based. Further details: dose 50 mg/kg, route subcutaneous. The note with it: in vivo. Summed up: as §2
The target of data set [4] is Opioid receptor (Rattus norvegicus) (UniProt P33533+P34975+P33535). The conditions noted are these: Brain.
Opioid receptor (Rattus norvegicus), sequence (P33533 whole entry, looked up): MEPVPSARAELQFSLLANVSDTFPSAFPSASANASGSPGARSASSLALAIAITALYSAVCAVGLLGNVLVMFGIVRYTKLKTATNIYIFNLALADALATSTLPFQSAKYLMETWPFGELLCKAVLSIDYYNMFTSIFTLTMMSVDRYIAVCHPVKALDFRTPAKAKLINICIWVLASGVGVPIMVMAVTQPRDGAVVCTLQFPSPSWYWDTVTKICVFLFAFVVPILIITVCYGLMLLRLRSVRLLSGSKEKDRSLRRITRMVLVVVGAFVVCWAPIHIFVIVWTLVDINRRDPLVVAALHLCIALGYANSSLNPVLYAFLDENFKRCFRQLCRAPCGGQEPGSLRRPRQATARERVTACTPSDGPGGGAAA
Opioid receptor (Rattus norvegicus), sequence (P33535 whole entry, looked up): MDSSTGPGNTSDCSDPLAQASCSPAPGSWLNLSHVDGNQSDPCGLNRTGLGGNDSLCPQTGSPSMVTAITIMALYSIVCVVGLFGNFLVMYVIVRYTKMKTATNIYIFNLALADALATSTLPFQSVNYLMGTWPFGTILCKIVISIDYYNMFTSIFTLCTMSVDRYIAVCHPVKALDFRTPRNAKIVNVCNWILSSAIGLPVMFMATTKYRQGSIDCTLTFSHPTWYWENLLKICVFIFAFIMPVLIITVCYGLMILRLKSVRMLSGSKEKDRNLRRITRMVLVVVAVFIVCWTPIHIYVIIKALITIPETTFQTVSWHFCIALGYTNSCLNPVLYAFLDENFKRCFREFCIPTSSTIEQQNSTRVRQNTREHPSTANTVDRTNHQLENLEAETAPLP
Opioid receptor (Rattus norvegicus), sequence (P34975 whole entry, looked up): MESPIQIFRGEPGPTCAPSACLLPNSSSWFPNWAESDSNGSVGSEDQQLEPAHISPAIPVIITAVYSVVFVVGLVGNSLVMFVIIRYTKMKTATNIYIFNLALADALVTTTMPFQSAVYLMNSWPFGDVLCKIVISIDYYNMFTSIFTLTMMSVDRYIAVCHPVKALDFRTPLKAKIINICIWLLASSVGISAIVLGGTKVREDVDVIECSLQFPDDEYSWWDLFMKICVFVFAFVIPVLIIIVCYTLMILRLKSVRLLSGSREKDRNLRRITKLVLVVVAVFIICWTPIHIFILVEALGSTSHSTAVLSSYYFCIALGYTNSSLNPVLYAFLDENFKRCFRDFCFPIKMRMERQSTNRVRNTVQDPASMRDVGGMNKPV
The test system of data set [5] is Mus musculus. In words: Analgesic activity in mouse at 20 mg/kg, sc by hot-plate assay. More on the design: dose 20 mg/kg. In kind it is functional, organism-based. Summed up:
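Mouse hot-plate analgesia test. Compounds were given subcutaneously as water-soluble salts. ED50 values carry 95% confidence limits from probit analysis.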

The subject of data set [6] is Mus musculus. In words: Toxicity in mouse at 40 mg/kg, sc. In kind it is organism-based. Further details: dose 40 mg/kg, route subcutaneous. The conditions noted are these: in vivo. In outline:
as §2

The subject of data set [7] is Mus musculus. The experiment in a line: Analgesic activity in sc dosed mouse by Nilsen method. It counts as functional. Summed up: as §1
Data set [8] relates to Mus musculus. In words: Toxicity in mouse at 20 mg/kg, sc. It counts as organism-based. Further details: dose 20 mg/kg, route subcutaneous. The note with it: in vivo. In outline: as §2
Data set [9] has as its system Mus musculus. In words: Analgesic activity in sc dosed mouse assessed as inhibition of p-phenylquinone-induced abdominal-stretching. In kind it is functional.
The subject of data set [10] is Mus musculus. In words: Analgesic activity in sc dosed mouse by tail-flick assay. In kind it is functional.
The test system of data set [11] is Mus musculus. The experiment in a line: Analgesic activity in mouse at 10 mg/kg, sc by tail-flick assay. It counts as functional, organism-based. More on the design: dose 10 mg/kg.
Data set [12] relates to Mus musculus. The experiment in a line: Analgesic activity in mouse assessed as inhibition of p-phenylquinone-induced abdominal-stretching at 10 mg/kg, sc. It counts as functional, organism-based. More on the design: dose 10 mg/kg. In outline:
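Mice were dosed subcutaneously with test compounds as water-soluble salts and then run in the tail-flick assay and in the p-phenylquinone-induced abdominal-stretching (PPQ) assay.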

Data set [13] deals with Rhesus monkey. The experiment in a line: Toxicity in monkey assessed as piloerection at 12 mg/kg administered as single dose. The conditions noted are these: in vivo. In kind it is organism-based, Macaca mulatta. Further details: dose 12 mg/kg.
The subject of data set [14] is Rhesus monkey. In words: Toxicity in monkey assessed as tremors at 12 mg/kg administered as single dose. Further details: dose 12 mg/kg. It counts as organism-based, Macaca mulatta. The note with it: in vivo.
In data set [15] the test system is Rhesus monkey. In words: Toxicity in nonwithdrawn monkey assessed as mild abstinence signs at 6 mg/kg administered as single dose. In kind it is organism-based, Macaca mulatta. Further details: dose 6 mg/kg. The note with it: in vivo.
The subject of data set [16] is Rhesus monkey. In words: Toxicity in monkey assessed as morphine-like dependence liability. The conditions noted are these: in vivo. In kind it is organism-based, Macaca mulatta. Summed up: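 Physical dependence liability of the morphine type was assessed in Rhesus monkeys.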
Data set [17] concerns Rhesus monkey. In words: Toxicity in monkey assessed as retching at 12 mg/kg administered as single dose. In kind it is organism-based, Macaca mulatta. More on the design: dose 12 mg/kg. The note with it: in vivo.
Data set [18] relates to Rhesus monkey. The experiment in a line: Toxicity in monkey assessed as increased respiration at 12 mg/kg administered as single dose. In kind it is organism-based, Macaca mulatta. The conditions noted are these: in vivo. More on the design: dose 12 mg/kg.
Data set [19] deals with Mus musculus. The experiment in a line: Toxicity in mouse at 30 mg/kg, sc. The conditions noted are these: in vivo. Further details: dose 30 mg/kg, route subcutaneous. It counts as organism-based. In outline: as §2
Data set [20] concerns Rhesus monkey. In words: Toxicity in nonwithdrawn monkey assessed as mild CNS depression at 6 mg/kg administered as single dose. It counts as organism-based, Macaca mulatta. More on the design: dose 6 mg/kg. The note with it: in vivo.
The test system of data set [21] is Rhesus monkey. The experiment in a line: Toxicity in monkey assessed as increase in severity of abstinence signs at 6 mg/kg administered as single dose. In kind it is organism-based, Macaca mulatta. More on the design: dose 6 mg/kg. The note with it: in vivo. In outline: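 Rhesus monkeys were used in single-dose suppression tests for physical dependence. The compound was given at 6.0 mg/kg and the severity of abstinence signs was scored.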

Active and inactive are the calls of the source. The rule behind the calls is not given here.

For the compound `CN1CCC(OC(=O)c2cnc3ccccc3c2)CC1.Cl`, in data set [1], the ED50 is 11.2 mg/kg. Besides, the Activity result in data set [2] is “Non-toxic”.

On to `CN1CCC(OC(=O)c2ccco2)CC1.O=C(O)/C=C\C(=O)O`, for which the ED50 in data set [1] came out at 12.5 mg/kg. Besides, the Activity result in data set [3] is “Non-toxic”.

`CCOC(=O)C1(c2ccccc2)CCN(C)CC1` showed an ED50 in data set [4] of 0.7 µM.

`CN1CCC(OC(=O)C2c3ccccc3Oc3ccccc32)CC1.Cl` registered an ED50 in data set [1] of 35 mg/kg.

On to `Cc1ccc(C(=O)OC2CCN(C)CC2)cc1C`, for which the outcome in [5] was Active.

`CN1CCC(OC(=O)c2ccc3ncccc3c2)CC1.Cl`: the Activity result in [6] is recorded as “Non-toxic”; in data set [3] it was “Toxic”. Further, the ED50 in data set [1] is 9.3 mg/kg; in data set [7], 29.7 mg/kg; in data set [4], more than 100 µM.

Take `Cc1[nH]c(C)c(C(=O)OC2CCCN(C)C2)c1C` (stereo not given): the ED50 entry in [1] is “inactive”.

Consider `Cc1ccc(C(=O)OC2CCN(C)CC2)s1`, for which the ED50 result in data set [1] is “inactive”.

Regarding `Cc1[nH]c(C)c(C(=O)OC2CCN(C)CC2)c1C`, in data set [8], the Activity entry is listed as “Non-toxic”. Moreover, the values for the ED50 in data set [9], in data set [10] and in data set [4] were 15.1 mg/kg, 15.1 mg/kg and 1 µM, respectively. The outcome in data set [11] and in data set [12] was Active.

Regarding `CN1CCC(OC(=O)c2ccc3c(c2)OCO3)CC1.Cl`, the Activity result in data set [13] is recorded as “Toxic”; in data set [14], “Toxic”; in [15], “Toxic”; in [16] it was “Non-toxic”; in data set [17], “Toxic”; in data set [18], “Toxic”. Further, the Activity entry in data set [19] is on record as “Non-toxic”; in data set [20], “Toxic”; in data set [21] it was “Toxic”. In addition, the ED50 in data set [4] is 30 µM.

The compound `CN1CCCC(COC(=O)c2ccc3c(c2)OCO3)C1.Cl` (stereo not given) had an ED50 in data set [1] of 22.7 mg/kg.

Turning to `CN1CCC(OC(=O)c2ccc(Br)o2)CC1.Cl`, in data set [1], the ED50 was found to be 17.7 mg/kg.

`CN1CCC(OC(=O)c2cccs2)CC1.Cl`: the Activity result in data set [6] is recorded as “Non-toxic”. Also, the ED50 in data set [1] is 13.3 mg/kg; in data set [4], more than 100 µM. Moreover, the ED50 entry in [7] was “inactive”.

On to `CN1CCC(OC(=O)c2ccoc2)CC1.O=C(O)/C=C\C(=O)O`, for which the ED50 in data set [1] stood at 27.9 mg/kg.

Consider `CN1CCC(OC(=O)c2cnc3ccccc3n2)CC1`, for which the ED50 entry in data set [1] is “inactive”.

For the compound `CN1CCC(OC(=O)c2ccncc2)CC1.O=C(O)/C=C\C(=O)O`, in [1], the ED50 amounted to 44.2 mg/kg.

Turning to `Cc1c(C(=O)OC2CCN(C)CC2)c(C)n(C)c1C`, in [5], the outcome was Active.
